Results as given in ChEMBL document CHEMBL1135587, “Discovery and structure-activity relationship of N-(ureidoalkyl)-benzyl-piperidines as potent small molecule CC chemokine receptor-3 (CCR3) antagonists” (J Med Chem, 2002).

Experiments:
[1] = target: T1, C-C chemokine receptor type 3 (Homo sapiens, UniProt P51677); experiment: Inhibitory activity against recombinant human Chemokine receptor type 3 (CCR3) expressed in chinese hamster ovary cells; format: cell-based, CHO
T1 sequence (P51677 whole entry): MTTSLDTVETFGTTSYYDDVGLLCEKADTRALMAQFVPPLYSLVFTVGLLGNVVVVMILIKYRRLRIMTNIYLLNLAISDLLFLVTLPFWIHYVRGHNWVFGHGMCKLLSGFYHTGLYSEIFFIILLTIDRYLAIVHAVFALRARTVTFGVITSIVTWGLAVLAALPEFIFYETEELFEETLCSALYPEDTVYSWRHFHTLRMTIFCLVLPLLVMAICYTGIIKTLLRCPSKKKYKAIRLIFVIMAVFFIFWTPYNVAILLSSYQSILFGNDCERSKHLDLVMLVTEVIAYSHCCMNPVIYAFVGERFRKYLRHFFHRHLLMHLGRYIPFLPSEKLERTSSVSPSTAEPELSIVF
Outline: (§1)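 CHO cells transfected with human CCR3, 5×10^5 per well, incubated 30 min at room temperature with 150 pM (final) 125I-labeled human eotaxin and compound. Binding buffer: RPMI 1640 with 0.5% BSA, 20 mM HEPES, 5 mM MgCl2. Filtration on protamine-treated filter plates, washed with binding buffer plus 0.5 M NaCl, filter counted. Nonspecific binding defined with 100 nM eotaxin. Percent inhibition taken against compound-free total binding. IC50 values are the mean of usually three determinations.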

[2] = The compound was evaluated for its intracellular calcium mobilization; format: functional, cell-based; conditions: Homo sapiens
Outline: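 Freshly isolated human eosinophils loaded with 5 μM fluo-3 for 60 min at 37 °C, washed, then plated at 2×10^5/well in phenol red-free binding buffer. Compound or buffer added for 5 min, then eotaxin to 10 nM final, read on FLIPR. Base-to-peak fluorescence shift measured in duplicate; inhibition at graded concentrations expressed as percent of the compound-free eotaxin control to give IC50.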

[3] = target: T2, C-C chemokine receptor type 3 (Homo sapiens) (UniProt P51677); experiment: Evaluated for its inhibitory activity against human Chemokine receptor type 3 expressed in chinese hamster ovary cells at 5 uM; format: cell-based; conditions: CHO; outline: as §1
T2 sequence (whole entry): T1 sequence (P51677 whole entry)

[4] = The compound was evaluated for its eotaxin-induced chemotaxis; format: functional, Homo sapiens
Outline: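 Freshly isolated human eosinophils at 1×10^6 cells/mL in RPMI 1640/0.1% BSA; cells and 20 nM human eotaxin each mixed 1:1 with compound-containing medium. Eotaxin/compound in the lower well, cells/compound above, across a 5 μm PVP-free polycarbonate filter, 45 min at 37 °C. Filter wiped, dried and Wright Giemsa-stained; migrated cells counted by microscopy.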

[5] = target: T1, C-C chemokine receptor type 3; experiment: Evaluated for its inhibitory activity against human Chemokine receptor type 3 expressed in chinese hamster ovary cells; format: cell-based, CHO
Outline: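 Competition binding on CHO cells transfected with human CCR3, 5×10^5 cells per well, against 125I-human eotaxin at 150 pM final. Binding buffer: RPMI 1640 with 0.5% BSA, 20 mM HEPES, 5 mM MgCl2. Incubated 30 min at room temperature, then filtered on protamine-treated plates and washed with buffer plus 0.5 M NaCl before counting. Background binding defined with 100 nM eotaxin. Percent inhibition taken against the compound-free total. Values usually mean of three determinations.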

[6] = target: T2, C-C chemokine receptor type 3 (Homo sapiens); experiment: Evaluated for % inhibitory activity against human Chemokine receptor type 3 expressed in chinese hamster ovary cells; format: cell-based; conditions: CHO; concentration not given here; outline: as §1
[7] = target: T2, C-C chemokine receptor type 3 (Homo sapiens); experiment: Evaluated for its inhibitory activity against human Chemokine receptor type 3 expressed in chinese hamster ovary cells at 10 uM; format: cell-based; conditions: CHO; outline: as §1
[8] = target: T2, C-C chemokine receptor type 3 (Homo sapiens); experiment: Evaluated for its % inhibitory activity against Chemokine receptor type 3 at 5 uM; outline: as §1
[9] = target: T3, C-C chemokine receptor type 1 (Homo sapiens, UniProt P32246); experiment: Inhibitory activity against human Chemokine receptor type 1 expressed in chinese hamster ovary cells; format: cell-based, CHO
T3 sequence (P32246 whole entry): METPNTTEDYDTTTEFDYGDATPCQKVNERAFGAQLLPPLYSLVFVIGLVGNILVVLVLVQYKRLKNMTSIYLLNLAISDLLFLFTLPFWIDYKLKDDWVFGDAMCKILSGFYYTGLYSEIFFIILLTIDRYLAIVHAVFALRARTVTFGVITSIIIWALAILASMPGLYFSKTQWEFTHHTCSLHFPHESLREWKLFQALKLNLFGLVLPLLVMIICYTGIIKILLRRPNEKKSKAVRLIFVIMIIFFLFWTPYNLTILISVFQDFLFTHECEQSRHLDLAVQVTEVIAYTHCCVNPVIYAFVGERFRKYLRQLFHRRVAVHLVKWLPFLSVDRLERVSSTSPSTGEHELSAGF

[10] = target: T2, C-C chemokine receptor type 3 (Homo sapiens); experiment: Evaluated for its inhibitory activity against Chemokine receptor type 3 at 5 uM; outline: as §1
[11] = target: T2, C-C chemokine receptor type 3 (Homo sapiens); experiment: Evaluated for its % inhibitory activity against human Chemokine receptor type 3 expressed in chinese hamster ovary cells; format: cell-based; conditions: CHO; concentration not given here; outline: as §1

SMILES	IC50 [1] [nM]	IC50 [9] [nM]	further results
CNC(=O)c1cccc(NC(=O)Nc2ccccc2)c1CN1CCC(Cc2ccc(F)cc2)CC1	2	–	IC50 [2]: 4.3 nM
O=C(Nc1ccccc1)Nc1cccc(C(O)CN2CCC(Cc3ccccc3)CC2)c1 (stereo not drawn)	–	–	inhibition [3]: 71%
CC(=O)c1cccc(NC(=O)Nc2cccc(C(N)=O)c2CN2CCC(Cc3ccc(F)cc3)CC2)c1	2	–	IC50 [4]: 46 nM; IC50 [2]: 5.9 nM
OC1(c2ccc(Cl)cc2)CCN(Cc2ccccc2)CC1	–	–	IC50 [5]: 18.7 µM
N#Cc1cccc(NC(=O)Nc2ccc(CN3CCC(Cc4ccccc4)CC3)cc2)c1	–	–	inhibition [3]: 47%
CNC(=O)c1cccc(NC(=O)Nc2cccc(C(C)=O)c2)c1CN1CCC(Cc2ccc(F)cc2)CC1	1	–	IC50 [4]: 30 nM; IC50 [2]: 1.4 nM
CNC(=O)c1cccc(NC(=O)Nc2cccc(OC)c2)c1CN1CCC(Cc2ccc(F)cc2)CC1	2	–	IC50 [2]: 4.2 nM
CNC(=O)c1cccc(NC(=O)Nc2cccc(C#N)c2)c1CN1CCC(Cc2ccc(F)cc2)CC1	1	–	IC50 [2]: 5.3 nM
CC(=O)c1cccc(NC(=O)Nc2ccccc2CCN2CCC(Cc3ccc(F)cc3)CC2)c1	2.6	–	IC50 [4]: 71 nM
COc1ccc(NC(=O)Nc2ccc(CN3CCC(Cc4ccccc4)CC3)cc2)cc1	–	–	inhibition [6]: 48%
OC1(c2ccc(Cl)cc2)CCN(CCc2ccccc2)CC1	–	–	inhibition [7]: 19%
O=C(Nc1ccc(F)cc1F)Nc1ccccc1C(=O)CN1CCC(Cc2ccccc2)CC1	–	–	inhibition [8]: 35%
O=C(NCc1ccccc1)Nc1ccccc1CN1CCC(Cc2ccccc2)CC1	3400	> 10000	–
O=C(NCCc1ccc(F)cc1)NCC(CCCN1CCC(O)(c2ccc(Cl)cc2)CC1)(c1ccccc1)c1ccccc1	2200	295	–
c1ccc(CCN2CCC(Cc3ccccc3)CC2)cc1	7100	> 50000	–
O=C(NCCCO)Nc1ccccc1CN1CCC(Cc2ccccc2)CC1	2600	> 10000	–
N#Cc1cccc(NC(=O)Nc2ccccc2CCN2CCC(Cc3ccccc3)CC2)c1	140	> 10000	–
O=C(NCC(CCCN1CCC(O)(c2ccc(Cl)cc2)CC1)(c1ccccc1)c1ccccc1)Nc1ccc(C(F)(F)F)cc1	5200	890	–
COc1ccc(NC(=O)Nc2ccccc2CN2CCC(Cc3ccccc3)CC2)cc1	750	> 10000	–
N#Cc1cccc(NC(=O)Nc2ccccc2C(O)CN2CCC(Cc3ccccc3)CC2)c1 (stereo not drawn)	49	> 10000	–
O=C(NCC(CCCN1CCC(O)(c2ccc(Cl)cc2)CC1)(c1ccccc1)c1ccccc1)Nc1cc(F)ccc1F	5700	1340	–
O=C(NCCCCO)NCC(CCCN1CCC(O)(c2ccc(Cl)cc2)CC1)(c1ccccc1)c1ccccc1	5950	240	–
CC(=O)c1cccc(NC(=O)Nc2ccc(C(N)=O)cc2CN2CCC(Cc3ccc(F)cc3)CC2)c1	3	–	IC50 [2]: 9.5 nM
O=C(NCCCO)NCC(CCCN1CCC(O)(c2ccc(Cl)cc2)CC1)(c1ccccc1)c1ccccc1	2350	31	–

SMILES	IC50 [1] [nM]	IC50 [9] [nM]	further results
O=C(Nc1ccccc1CN1CCC(Cc2ccccc2)CC1)NC1CCN(Cc2ccccc2)CC1	3900	> 50000	–
CC(C)(C)NC(=O)NCC(CCCN1CCC(O)(c2ccc(Cl)cc2)CC1)(c1ccccc1)c1ccccc1	3000	71	–
O=C(Nc1cc(F)ccc1F)Nc1ccccc1N1CCC(Cc2ccccc2)CC1	–	–	inhibition [3]: 9%
N#CC(CCCN1CCC(O)(c2ccc(Cl)cc2)CC1)(c1ccccc1)c1ccccc1 [BERLEX COMPOUND]	9000	630	–
O=C(NCc1ccccc1)NCC(CCCN1CCC(O)(c2ccc(Cl)cc2)CC1)(c1ccccc1)c1ccccc1	8300	< 780	–
N#Cc1cccc(NC(=O)Nc2ccccc2CN2CCC(Cc3ccccc3)CC2)c1	750	> 10000	–
NCC(CCCN1CCC(O)(c2ccc(Cl)cc2)CC1)(c1ccccc1)c1ccccc1	12000	760	–
O=C(Nc1cc(F)ccc1F)Nc1ccccc1CN1CCN(Cc2ccccc2)CC1	–	–	inhibition [3]: 28%
O=C(Nc1ccccc1)Nc1ccccc1/C(CN1CCC(Cc2ccccc2)CC1)=N\O	–	–	inhibition [10]: 59%
COC(=O)c1cccc(NC(=O)Nc2cccc(C(C)=O)c2)c1CN1CCC(Cc2ccc(F)cc2)CC1	8	–	IC50 [4]: 76 nM; IC50 [2]: 8.2 nM
COC(=O)N1CCC(NC(=O)NCC(CCCN2CCC(O)(c3ccc(Cl)cc3)CC2)(c2ccccc2)c2ccccc2)CC1	5300	500	–
COC(=O)c1ccc(CN2CCC(Cc3ccccc3)CC2)c(NC(=O)Nc2cccc(C#N)c2)c1	–	–	inhibition [11]: 72%
CN(C)CCNC(=O)NCC(CCCN1CCC(O)(c2ccc(Cl)cc2)CC1)(c1ccccc1)c1ccccc1	2230	67	–
CNC(=O)c1ccc(NC(=O)Nc2cccc(C(C)=O)c2)c(CN2CCC(Cc3ccc(F)cc3)CC2)c1	8	–	IC50 [2]: 11.8 nM
O=C(Nc1cc(F)ccc1F)Nc1ccccc1CN1CCC(O)(c2ccc(Cl)cc2)CC1	–	–	inhibition [3]: 21%
O=C(Nc1cc(F)ccc1F)Nc1ccccc1C(O)CN1CCC(Cc2ccccc2)CC1 (stereo not drawn)	410	> 10000	–
O=C(Nc1ccccc1)Nc1ccccc1CN1CCC(Cc2ccccc2)CC1	900	> 10000	–
O=C(NCC(CCCN1CCC(O)(c2ccc(Cl)cc2)CC1)(c1ccccc1)c1ccccc1)Nc1ccncc1	3500	167	–
O=C(NCCN1CCCCC1)NCC(CCCN1CCC(O)(c2ccc(Cl)cc2)CC1)(c1ccccc1)c1ccccc1	2200	360	–
O=C(Nc1cc(F)ccc1F)Nc1ccccc1CN1CCC(Cc2ccccc2)CC1	1750	> 50000	–
O=C(NCC(CCCN1CCC(O)(c2ccc(Cl)cc2)CC1)(c1ccccc1)c1ccccc1)Nc1cccc(C(F)(F)F)c1	19300	1410	–
O=C(Nc1ccc2c[nH]nc2c1)Nc1ccccc1CN1CCC(Cc2ccccc2)CC1	450	> 10000	–
O=C(NCC1CCCCC1)NCC(CCCN1CCC(O)(c2ccc(Cl)cc2)CC1)(c1ccccc1)c1ccccc1	2400	125	–
COc1cccc(NC(=O)Nc2ccccc2C(O)CN2CCC(Cc3ccccc3)CC2)c1 (stereo not drawn)	81	> 10000	–
